Results on five compounds are retold here after ChEMBL document CHEMBL1671663, “In vivo characterization of the peptide deformylase inhibitor LBM415 in murine infection models” (Antimicrob Agents Chemother, 2009).

For test [1], the system named is Streptococcus pneumoniae. Kind of test: Antimicrobial activity against multiple drug resistant Streptococcus pneumoniae ATCC 700677 infected in po dosed BALB/c mouse administered twice daily for 3 days. It counts as functional. The note with it: ATCC 700677, po, 72 h. The essentials: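 Female BALB/c mice (19–23 g) infected intraperitoneally with ATCC 700677 from a 5-h Todd-Hewitt–30% horse serum log culture, suspended in 5% hog mucin, 1.5 × 10^7 to 2 × 10^7 CFU/mouse. Groups of 5–6, typically three dose levels; vehicle controls. Dosed 1, 5, 17, 27, 42, 51 h post-infection. ED50 from day-8 survival by probit analysis, with 95% CI.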

For test [2], the system named is Staphylococcus aureus. The experiment in a line: Antimicrobial activity against methicillin susceptible Staphylococcus aureus ATCC 13709 infected in po dosed NMRI mouse treated 1 and 5 hrs post infection. As to conditions: ATCC 13709, po. It counts as functional. The method, boiled down: (§1)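 Intraperitoneal infection (0.3 ml/mouse, 10 to 100 times minimal lethal dose) with inoculum in 0.86% NaCl; ATCC 49951 grown overnight in Mueller-Hinton broth (1.7 × 10^7 to 2.2 × 10^7 CFU/mouse), ATCC 13709 in tryptic soy broth (7.3 × 10^7 to 2 × 10^8 CFU/mouse). Groups of 5 to 6 mice, typically three doses, treated 1 and 5 h postinfection; vehicle controls. ED50 by probit analysis of day-8 survival.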

Test [3] concerns Staphylococcus aureus. Kind of test: Antimicrobial activity against methicillin-resistant Staphylococcus aureus NB01021 by broth microdilution method. The class given is functional. The method, boiled down: (§2)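 MICs determined by broth microdilution following CLSI guidelines. Inocula came from overnight Mueller-Hinton broth (ATCC 49951, NB01021) or overnight Trypticase soy agar culture (ATCC 6301). ATCC 6303 and ATCC 700677 came from a 5-h log culture in Todd-Hewitt broth–30% horse serum.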

In test [4] the test system is Streptococcus pneumoniae. The experiment in a line: Antimicrobial activity against Streptococcus pneumoniae ATCC 6301 infected in po dosed NMRI mouse administered thrice daily for 4 days. As to conditions: ATCC 6301, po, 96 h.
For test [5], the system named is Streptococcus pneumoniae. The experiment in a line: Antimicrobial activity against multiple drug-resistant Streptococcus pneumoniae ATCC 700677 by broth microdilution method. It counts as functional. The essentials: as §2
In test [6] the test system is Staphylococcus aureus. The experiment in a line: Antimicrobial activity against methicillin-susceptible Staphylococcus aureus ATCC 49951 by broth microdilution method. It counts as functional. The essentials:
as §2

Test [7] has as its system Staphylococcus aureus. Kind of test: Antimicrobial activity against methicillin susceptible Staphylococcus aureus ATCC 49951 infected in sc dosed NMRI mouse treated 1 and 5 hrs post infection. It counts as functional. As to conditions: ATCC 49951, sc. The method, boiled down:
as §1

Test [8] relates to Staphylococcus aureus. Kind of test: Antimicrobial activity against methicillin-susceptible Staphylococcus aureus ATCC 13709 by broth microdilution method. The class given is functional. The method, boiled down: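 MIC by broth microdilution following CLSI guidelines.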
For test [9], the system named is Staphylococcus aureus. Kind of test: Antimicrobial activity against methicillin susceptible Staphylococcus aureus ATCC 49951 infected in po dosed NMRI mouse treated 1 and 5 hrs post infection. The class given is functional. The note with it: ATCC 49951, po. The essentials:
as §1

Test [10] has as its system Streptococcus pneumoniae. Kind of test: Antimicrobial activity against Streptococcus pneumoniae ATCC 6303 by broth microdilution method. The class given is functional. The method, boiled down: as §2
The subject of test [11] is Streptococcus pneumoniae. Kind of test: Antimicrobial activity against Streptococcus pneumoniae ATCC 6301 by broth microdilution method. It counts as functional. The essentials: as §2
The test system of test [12] is Streptococcus pneumoniae. Kind of test: Antimicrobial activity against Streptococcus pneumoniae ATCC 6303 infected in po dosed BALB/c mouse pneumonia model assessed as complete eradication of bacteria administered twice daily 3 days starting 16 hrs post infection. It counts as functional. The note with it: Streptococcus pneumoniae, ATCC 6303, po. The essentials: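 Anesthetized (ketamine/xylazine) female BALB/c mice (19 to 22 g) inoculated intranasally with 50 µl log-phase culture (1.4 × 10^5 CFU/mouse). Oral treatment, six mice per group, at 16, 27, 40, 51, 64 and 75 h postinfection; vehicle controls. Lungs harvested one day after last dose, homogenized, plated; log10 CFU/lung. Deaths assigned 9 log10 CFU/lung; Kruskal-Wallis with Dunn's test versus control.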

The test system of test [13] is Staphylococcus aureus. Kind of test: Antimicrobial activity against methicillin-resistant Staphylococcus aureus NB01021 infected in sc dosed BALB/c mouse administered 0, 4, 23 hrs post infection. It counts as functional. The method, boiled down:
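Female BALB/c mice (19–23 g) infected intraperitoneally with MRSA NB01021 in 5% hog gastric mucin, 2.1 × 10^7 to 2.8 × 10^7 CFU/mouse (0.3 ml), 10–100× minimal lethal dose. Three dose levels, groups of 5–6; vehicle controls. Treatment 0, 4 and 23 h post-infection. Observed 8 days; ED50 with 95% CI by probit analysis of day-8 survival.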

Molecules are shown by their SMILES. ≈ marks a conversion by molar mass, not a printed value.

In the case of `CC1(C)S[C@@H]2[C@H](NC(=O)COc3ccccc3)C(=O)N2[C@H]1C(=O)O` [PENICILLIN V], the ED50 in [1] is more than 60 mg/kg.

In the case of `CC[C@H]1OC(=O)[C@H](C)[C@@H](O[C@H]2C[C@@](C)(OC)[C@@H](O)[C@H](C)O2)[C@H](C)[C@@H](O[C@@H]2O[C@H](C)C[C@H](N(C)C)[C@H]2O)[C@](C)(OC)C[C@@H](C)C(=O)[C@H](C)[C@@H](O)[C@]1(C)O` [CLARITHROMYCIN], the ED50 is 8.7 mg/kg in [2]; 2.1 mg/kg in [4]; 1.2 mg/kg in [7]; more than 60 mg/kg in [1]; 7.7 mg/kg in test [9]. Also, the MIC was more than 64 µg/mL in test [3]; 32 µg/mL (≈ 42.8 µM) in [5]; 1 µg/mL (≈ 1.34 µM) in [6]; 0.5 µg/mL (≈ 0.668 µM) in test [8]; 0.03 µg/mL (≈ 0.0401 µM) in test [10]; 0.015 µg/mL (≈ 0.0201 µM) in test [11].

With `CC[C@H]1OC(=O)[C@H](C)C(=O)[C@H](C)[C@@H](O[C@@H]2O[C@H](C)C[C@H](N(C)C)[C@H]2O)[C@](C)(OC)C[C@@H](C)C(=O)[C@H](C)[C@H]2N(CCCCn3cnc(-c4cccnc4)c3)C(=O)O[C@]12C` [TELITHROMYCIN], the MIC in [3] was more than 64 µg/mL; in test [5], not above 0.25 µg/mL; in [6], 0.25 µg/mL (≈ 0.308 µM); in test [8] it was not above 0.125 µg/mL; in test [10] it was not above 0.125 µg/mL; in [11], not above 0.125 µg/mL. The compound further came in with an ED50 in [1] of 13.2 mg/kg.

Turning to `COc1c(N2C[C@@H]3CCCN[C@@H]3C2)c(F)cc2c(=O)c(C(=O)O)cn(C3CC3)c12` [MOXIFLOXACIN], the MIC in test [3] is 1 µg/mL (≈ 2.49 µM); in test [5], not above 0.06 µg/mL; in test [6], 0.06 µg/mL (≈ 0.149 µM); in test [8] it was not above 0.03 µg/mL; in test [10], 0.5 µg/mL (≈ 1.25 µM); in [11], 0.5 µg/mL (≈ 1.25 µM). In addition, the ED50 in [12] is 14.3 mg/kg.

For `CC1(C)S[C@@H]2[C@H](NC(=O)Cc3ccccc3)C(=O)N2[C@H]1C(=O)O` [PENICILLIN G], the ED50 in test [13] is more than 135 mg/kg. The minimum inhibitory concentration (MIC) in test [3] is 64 µg/mL (≈ 191 µM); in test [5], 32 µg/mL (≈ 95.7 µM); in test [6], not above 0.125 µg/mL; in test [8], not above 0.125 µg/mL; in test [10], 0.06 µg/mL (≈ 0.179 µM); in [11], 0.03 µg/mL (≈ 0.0897 µM).
